Data reported in ChEMBL document CHEMBL4184148 (Bioorg Med Chem Lett, 2017).

Key:
[1] = test system: Tyrosine-protein kinase ABL1 (Homo sapiens), P00519 [F317I]; assay: Binding affinity to human non-phosphorylated ABL1 F317I mutant (S229 to K512 residues) expressed in HEK293 cells at 1 uM by Kinomescan method relative to control; assay type: cell-based
[2] = target: Tyrosine-protein kinase receptor Tie-1 (Homo sapiens) (UniProt P35590); assay: Binding affinity to wild-type human partial length TIE1 (T819 to A1138 residues) expressed in Escherichia coli BL21 at 1 uM by Kinomescan method relative to control
[3] = target: TGF-beta receptor type-1 (Homo sapiens) (UniProt P36897); assay: Binding affinity to wild-type human partial length TGFBR1 (D179 to M503 residues) expressed in Escherichia coli BL21 at 1 uM by Kinomescan method relative to control
[4] = target: Wee1-like protein kinase 2 (Homo sapiens) (UniProt P0C1S8); assay: Binding affinity to wild-type human partial length WEE2 (M204 to K492 residues) expressed in Escherichia coli BL21 at 1 uM by Kinomescan method relative to control
[5] = target: Death-associated protein kinase 3 (Homo sapiens) (UniProt O43293); assay: Binding affinity to wild-type human partial length DAPK3 (M1 to A277 residues) expressed in Escherichia coli BL21 at 1 uM by Kinomescan method relative to control
[6] = target: Atypical kinase COQ8A, mitochondrial (Homo sapiens) (UniProt Q8NI60); assay: Binding affinity to wild-type human […] ADCK3 (M280 to Q647 residues) expressed in Escherichia coli BL21 at 1 uM by Kinomescan method relative to control
[7] = target: Casein kinase I isoform gamma-3 (Homo sapiens) (UniProt Q9Y6M4); assay: Binding affinity to wild-type human full length CSNK1G3 (M1 to K447 residues) expressed in Escherichia coli BL21 at 1 uM by Kinomescan method relative to control
Procedure, shortened: (§1)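 Run as one kinome-wide competition binding panel with each compound at a single fixed concentration. Results were plotted as a kinome-wide selectivity map.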

[8] = target: Myosin light chain kinase, smooth muscle (Homo sapiens) (UniProt Q15746); assay: Binding affinity to wild-type human full length MYLK (M854 to E1845 residues) expressed in HEK293 cells at 1 uM by Kinomescan method relative to control; assay type: cell-based; procedure, shortened: as §1
[9] = target: Receptor tyrosine-protein kinase erbB-4 (Homo sapiens) (UniProt Q15303); assay: Binding affinity to wild-type human partial length ERBB4 (L690 to K994 residues) expressed in Escherichia coli BL21 at 1 uM by Kinomescan method relative to control
[10] = target: Ribosomal protein S6 kinase alpha-4 (Homo sapiens) (UniProt O75676); assay: Binding affinity to wild-type human partial length N-terminal RPS6KA4 kinase domain 1 expressed in Escherichia coli BL21 at 1 uM by Kinomescan method relative to control
[11] = target: Membrane-associated tyrosine- and threonine-specific cdc2-inhibitory kinase (Homo sapiens) (UniProt Q99640); assay: Binding affinity to wild-type human partial length PKMYT1 (A88 to G366 residues) expressed in Escherichia coli BL21 at 1 uM by Kinomescan method relative to control
[12] = target: Serine/threonine-protein kinase 32B (Homo sapiens) (UniProt Q9NY57); assay: Binding affinity to wild-type human full length YANK2 (M1 to S414 residues) expressed in Escherichia coli BL21 at 1 uM by Kinomescan method relative to control
Procedure, shortened: (§2)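 Kinome-wide competition binding panel run by an outside provider, with each compound tested at a single concentration. Activity is read against the kinase panel.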

[13] = target: Serine/threonine-protein kinase pim-1 (Homo sapiens) (UniProt P11309); assay: Binding affinity to wild-type human partial length PIM1 (A15 to K313 residues) expressed in Escherichia coli BL21 at 1 uM by Kinomescan method relative to control
[14] = target: Ribosomal protein S6 kinase alpha-6 (Homo sapiens) (UniProt Q9UK32); assay: Binding affinity to wild-type human partial length N-terminal RSK4 kinase domain 1 (M1 to E397 residues) expressed in HEK293 cells at 1 uM by Kinomescan method relative to control; assay type: cell-based
[15] = target: Rhodopsin kinase GRK1 (Homo sapiens) (UniProt Q15835); assay: Binding affinity to wild-type human full length GRK1 (M1 to S563 residues) expressed in HEK293 cells at 1 uM by Kinomescan method relative to control; assay type: cell-based; procedure, shortened: as §1
[16] = target: Cyclin-dependent kinase 3 (Homo sapiens) (UniProt Q00526); assay: Binding affinity to wild-type human full length CDK3 (M1 to H305 residues) expressed in Escherichia coli BL21 at 1 uM by Kinomescan method relative to control; procedure, shortened: as §1
[17] = target: Phosphatidylinositol 4,5-bisphosphate 3-kinase catalytic subunit gamma isoform (Homo sapiens) (UniProt P48736); assay: Binding affinity to wild-type human partial length PIK3CG (S144 to A1102 residues) expressed in HEK293 cells at 1 uM by Kinomescan method relative to control; assay type: cell-based
[18] = target: Dual specificity testis-specific protein kinase 1 (Homo sapiens) (UniProt Q15569); assay: Binding affinity to wild-type human full length TESK1 (R37 to S626 residues) expressed in Escherichia coli BL21 at 1 uM by Kinomescan method relative to control; procedure, shortened: as §2
[19] = target: G protein-coupled receptor kinase 3 (Homo sapiens) (UniProt P35626); assay: Binding affinity to wild-type human full length GRK3 (M1 to L688 residues) expressed in HEK293 cells at 1 uM by Kinomescan method relative to control; assay type: cell-based; procedure, shortened: as §1
[20] = target: Tyrosine-protein kinase ABL1 (Homo sapiens) (UniProt P00519); assay: Binding affinity to wild-type human phosphorylated ABL1 (S229 to K512 residues) expressed in HEK293 cells at 1 uM by Kinomescan method relative to control; assay type: cell-based
[21] = target: Dual specificity mitogen-activated protein kinase kinase 1 (Homo sapiens) (UniProt Q02750); assay: Binding affinity to wild-type human full length MEK1 (M1 to V393 residues) expressed in HEK293 cells at 1 uM by Kinomescan method relative to control; assay type: cell-based; procedure, shortened: as §1
[22] = target: Tyrosine-protein kinase BTK (Homo sapiens) (UniProt Q06187); assay: Binding affinity to wild-type human full length BTK (M1 to S659 residues) expressed in HEK293 cells at 1 uM by Kinomescan method relative to control; assay type: cell-based
[23] = target: Calcium/calmodulin-dependent protein kinase type II subunit alpha (Homo sapiens) (UniProt Q9UQM7); assay: Binding affinity to wild-type human partial length CAMK2A (M1 to K328 residues) expressed in Escherichia coli BL21 at 1 uM by Kinomescan method relative to control
[24] = target: MAP/microtubule affinity-regulating kinase 3 (Homo sapiens) (UniProt P27448); assay: Binding affinity to wild-type human full length MARK3 (M1 to L729 residues) expressed in Escherichia coli BL21 at 1 uM by Kinomescan method relative to control; procedure, shortened: as §1
[25] = test system: Mast/stem cell growth factor receptor Kit (Homo sapiens), P10721 [L576P]; assay: Binding affinity to human partial length KIT L576P mutant (Y545 to D952 residues) expressed in Escherichia coli BL21 at 1 uM by Kinomescan method relative to control

| SMILES | Activity [1] [%] | Activity [2] [%] | Activity [3] [%] | Activity [4] [%] | Activity [5] [%] | Activity [6] [%] | Activity [7] [%] | Activity [8] [%] | Activity [9] [%] | Activity [10] [%] | Activity [11] [%] | Activity [12] [%] | Activity [13] [%] | Activity [14] [%] | Activity [15] [%] | Activity [16] [%] | Activity [17] [%] | Activity [18] [%] | Activity [19] [%] | Activity [20] [%] | other results |
| --- | --- | --- | --- | --- | --- | --- | --- | --- | --- | --- | --- | --- | --- | --- | --- | --- | --- | --- | --- | --- | --- |
| C=CC(=O)Nc1ccc(C(=O)Nc2ccc(Nc3ncc4c(n3)N(C)c3ccc(C)cc3C(=O)N4C)cc2)cc1 | 77 | 96 | 89 | 100 | 100 | 99 | 100 | 89 | 96 | 100 | 96 | 100 | 88 | 76 | 73 | 100 | 24 | 100 | 100 | 94 | Activity [21]: 100%; Activity [22]: 94%; Activity [23]: 100%; Activity [24]: 80%; Activity [25]: 85% |
| CCC(=O)Nc1ccc(C(=O)Nc2ccc(Nc3ncc4c(n3)N(C)c3ccc(C)cc3C(=O)N4C)cc2)cc1 | 76 | 88 | 97 | 97 | 82 | 96 | 97 | 78 | 96 | 95 | 86 | 100 | 85 | 74 | 76 | 95 | 20 | 100 | 70 | 90 | Activity [21]: 52%; Activity [22]: 100%; Activity [23]: 88%; Activity [24]: 95%; Activity [25]: 71% |
